ChEMBL document CHEMBL4000180, “Structure-Activity Relationships of Small Molecule Autotaxin Inhibitors with a Discrete Binding Mode” (J Med Chem, 2017)
Values after ≈ are worked out from the molar mass of the structure shown. Active and inactive are the calls of the source. The calls are words filed in the database; no cut-off is given here.

Legend:
Autotaxin [1] = biological target: T1, Autotaxin (Homo sapiens, UniProt Q13822); test: Inhibition of human ATX expressed in HEK293 Flp-In cells using LPC as substrate measured every 30 sec for 90 mins by fluorescence assay; type: cell-based
Autotaxin [2] = biological target: T1, Autotaxin; test: Inhibition of recombinant human ATX using bisP-nitrophenyl phosphate as substrate measured after 30 mins
[3] = Lipophilicity, log D of the compound at pH 7.4 by chromatographic method; type: physicochemical; details: buffer
[4] = Kinetic aqueous solubility by CLND method; type: physicochemical; details: read-out: Kinetic_solubility
[5] = Apparent permeability of the compound at pH 7.4; type: physicochemical; details: not told
Autotaxin [6] = biological target: T1, Autotaxin; test: Noncompetitive inhibition of human ATX expressed in HEK293 Flp-in cells up to 11 nM using varying lysophosphatidyl choline substrate level by Lineweaver-Burk plot analysis; type: cell-based
Outline: (§1)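 hATX from HEK293 Flp-In cells; choline release from LPC coupled to choline oxidase/HRP/homovanillic acid fluorescence in Tris pH 7.4 buffer with CaCl2 and Triton X-100. Activity measured across varying LPC concentrations at fixed inhibitor concentrations; mixed-inhibition model fitted to obtain alpha (near 1 taken as noncompetitive), with Lineweaver-Burk double-reciprocal plots for display.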

Autotaxin [7] = biological target: T1, Autotaxin; test: Inhibition of ATX (unknown origin) using lysophosphatidyl choline as substrate
Outline: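 Human ATX produced in HEK293 Flp-In cells, 20 nM, incubated with 150 μM LPC(18:1) in 50 mM Tris pH 7.4, 0.01% Triton X-100, 50 mM CaCl2 with choline oxidase (1 U/ml), HRP (2 U/ml) and 2 mM homovanillic acid. Choline release read as HVA fluorescence, ex/em 320/450 nm, every 30 s for 90 min. Screen 400 nM–100 μM (n = 3); 10-point curves 0.3 nM–10 μM, n = 2.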

Autotaxin [8] = biological target: T1, Autotaxin; test: Inhibition of ATX in human MDA-MB-435S cells using lysophosphatidyl choline as substrate preincubated for 15 mins followed by substrate addition measured after 90 mins; type: cell-based
Autotaxin [9] = biological target: T1, Autotaxin; test: Noncompetitive inhibition of human ATX expressed in HEK293 Flp-in cells up to 800 nM using varying lysophosphatidyl choline substrate level by Lineweaver-Burk plot analysis; type: cell-based; outline: as §1

Row | SMILES | IC50 (Autotaxin [1]; read-out: IC50) [nM] | IC50 (Autotaxin [2]) [nM] | also measured
1 | Cc1[nH]c2ccccc2c1Sc1cccc(C(=O)O)n1 | > 30000 |  | 
2 | COc1ccc2c(Sc3cccc(C(=O)O)n3)c(C)n(-c3cnn(C)c3)c2c1 | 124 | 75 | 
3 | Cc1[nH]c2cccc(C)c2c1Sc1cccc(C(=O)O)n1 | > 8000 |  | 
4 | Cc1c(Sc2cccc(C(=O)O)n2)c2ccc(Cl)cc2n1C | 31 | > 4000 | chromatographic logD [3]: 2.68; solubility kinetic [4]: 300 µM (≈ 99.8 µg/mL); Papp [5]: 3.2 ×10⁻⁶ cm/s
5 | Cc1c(Sc2cccc(C(=O)O)c2)c2ccccc2n1-c1ccccc1 | > 5000 | > 30000 | 
6 | Cc1c(Oc2cccc(C(=O)O)c2)c2ccc(Cl)cc2n1-c1cnn(C)c1 | 726 | 204 | 
7 | Cc1c(Sc2cccc(C(=O)O)n2)c2ccccc2n1C | > 30000 |  | 
8 | Cc1[nH]c2cc(F)ccc2c1Sc1cccc(C(=O)O)n1 | > 20000 |  | 
9 | Cc1c(Cc2cccc(C(=O)O)c2)c2ccc(Cl)cc2n1-c1cnn(C)c1 | 660 | 33 | 
10 | Cc1[nH]c2cc(Cl)ccc2c1Sc1cccc(C(=O)O)c1 | 747 | 290 | 
11 | Cc1cc2ccc(Cl)cc2n1-c1cnn(C)c1 | > 30000 |  | 
12 | Cc1c(SCCCC(=O)O)c2ccccc2n1-c1cnn(C)c1 | > 10000 |  | 
13 | Cc1c(SCCCC(=O)O)c2ccc(Cl)cc2n1-c1cnn(C)c1 | > 30000 |  | 
14 | Cc1c(Sc2cccc(C(=O)O)n2)c2c(Cl)cccc2n1-c1cnn(C)c1 | > 30000 |  | 
15 | Cc1c(Sc2cccc(C(=O)O)c2)c2ccc(Cl)cc2n1C | 1200 | 100 | inhibition (Autotaxin [6]): Active; IC50 (Autotaxin [7]): > 1000 nM
16 | Cc1c(Sc2cccc(C(=O)O)c2F)c2ccc(Cl)c(F)c2n1CC(=O)N1CC2(CC2)c2ccccc21 |  |  | IC50 (Autotaxin [7]): 2 nM
17 | Cc1c(Sc2cccc(C(=O)O)c2)c2ccc(Cl)cc2n1C1CCCC1 | 20000 to 25000 | > 4000 | 
18 | Cc1[nH]c2cc(Cl)ccc2c1Sc1cccc(C(=O)O)n1 | 25 | 604 | chromatographic logD [3]: 2.19; solubility kinetic [4]: ≥ 395 µM; Papp [5]: 1.1 ×10⁻⁶ cm/s
19 | Cc1c(Sc2cccc(C(=O)O)n2)c2ccccc2n1C1CCCC1 | > 30000 |  | 

Row | SMILES | IC50 (Autotaxin [1]; read-out: IC50) [nM] | IC50 (Autotaxin [2]) [nM] | also measured
20 | Cc1c(Cc2cccc(C(=O)O)n2)c2ccccc2n1-c1cnn(C)c1 | > 30000 |  | 
21 | Cc1cccc2c1c(Sc1cccc(C(=O)O)n1)c(C)n2-c1cnn(C)c1 | > 10000 |  | 
22 | Cc1c(Oc2cccc(C(=O)O)c2)c2ccccc2n1-c1cnn(C)c1 | > 30000 |  | 
23 | Cc1c(Sc2cccc(C(=O)O)n2)c2cc(Cl)ccc2n1-c1cnn(C)c1 | 258 |  | 
24 | Cc1c(Sc2cccc(C(=O)O)c2)c2ccc(Cl)cc2n1-c1ccccc1 | 81 | 5 | IC50 (Autotaxin [8]): < 300 nM
25 | Cc1c(Sc2cccc(C(=O)O)n2)c2ccccc2n1-c1cnn(C)c1 | 1700 | 5700 | inhibition (Autotaxin [9]): Active
26 | Cc1c(Sc2cccc(C(=O)O)n2)c2ccc(F)cc2n1-c1ccn(C)n1 | 349 | 816 | 
27 | Cc1c(Sc2cccc(C(=O)O)n2)c2ccc(Cl)cc2n1C1CCCC1 | > 2800 | 2000 | chromatographic logD [3]: 4.05; solubility kinetic [4]: 336 µM (≈ 130 µg/mL); Papp [5]: 29 ×10⁻⁶ cm/s
28 | COc1cccc2c1c(Sc1cccc(C(=O)O)n1)c(C)n2-c1cnn(C)c1 | > 30000 |  | 
29 | Cn1cc(-c2cccc(Sc3cccc(C(=O)O)n3)c2)cn1 |  |  | inhibition (Autotaxin [1]): inactive
30 | Cc1ccc2c(Sc3cccc(C(=O)O)n3)c(C)n(-c3cnn(C)c3)c2c1 | 25 | 85 | 
31 | Cc1[nH]c2ccccc2c1Sc1cccc(C(=O)O)c1 | > 30000 |  | 
32 | Cc1c(Sc2cccc(C(=O)O)n2)c2ccc(Cl)cc2n1-c1cnn(C)c1 | 4 | 22 | chromatographic logD [3]: 2.7; solubility kinetic [4]: 377 µM (≈ 150 µg/mL); Papp [5]: 2.3 ×10⁻⁶ cm/s; IC50 (Autotaxin [8]): < 300 nM
33 | Cc1c(Sc2cccc(C(=O)O)n2)c2ccc(Cl)cc2n1-c1ccccc1 |  |  | IC50 (Autotaxin [1]; hek293): Nd(Insoluble); chromatographic logD [3]: 4.3; solubility kinetic [4]: 485 µM (≈ 192 µg/mL); Papp [5]: 15.5 ×10⁻⁶ cm/s
34 | Cc1c(Cc2cccc(C(=O)O)c2)c2ccccc2n1-c1cnn(C)c1 | > 30000 |  | 
35 | Cc1c(Sc2cccc(C(=O)O)c2)c2ccc(Cl)cc2n1-c1cnn(C)c1 | 11 |  | chromatographic logD [3]: 3.36; solubility kinetic [4]: 556 µM (≈ 221 µg/mL); Papp [5]: 6.4 ×10⁻⁶ cm/s; IC50 (Autotaxin [8]): < 300 nM
36 | Cc1c(Cc2cccc(C(=O)O)n2)c2ccc(Cl)cc2n1-c1cnn(C)c1 | 339 | 89 | 
37 | Cc1c(Sc2cccc(C(=O)O)n2)c2c(F)cccc2n1-c1ccn(C)n1 | 3000 to 3500 |  | 
38 | Cc1c(Sc2cccc(C(=O)O)n2)c2ccccc2n1-c1ccccc1 | > 30000 |  | 
